Assay results: ChEMBL document CHEMBL1149790, “Synthesis of some novel thiourea derivatives obtained from 5-[(4-aminophenoxy)methyl]-4-alkyl/aryl-2,4-dihydro-3H-1,2,4-triazole-3-thiones and evaluation as antiviral/anti-HIV and anti-tuberculosis agents” (Eur J Med Chem, 2008)
Values after ≈ are worked out from the molar mass of the structure shown. Active and inactive are the calls of the source. No cut-off for these calls is given here.

Experiments:
Human respirovirus 3 = assay: Antiviral activity against Parainfluenza 3 virus in african green monkey Vero cells assessed as reduction of virus-induced cytopathogenicity; format: functional
In short: (§1)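 Confluent cell monolayers (E6SM, HEL, HeLa or Vero, per line) inoculated with 100 CCID50 virus; 1 h adsorption, residual virus removed, then incubated with compound at 400, 200, 100 … µg/ml. Cytopathicity scored once complete in untreated virus controls; MIC = concentration inhibiting virus-induced cytopathicity.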

Punta Toro virus = assay: Antiviral activity against Punta Toro virus in african green monkey Vero cells assessed as reduction of virus-induced cytopathogenicity; format: functional; in short: as §1
Coxsackievirus B4 [1] = assay: Antiviral activity against Coxsackie virus B4 in human HeLa cells assessed as inhibition of virus-induced cytopathogenicity; format: functional; conditions: Enterovirus B; in short: as §1
[2] = Cytotoxicity against human HEL cells assessed as reduction of cell growth; format: cell-based
In short: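 HEL cells; CC50 = compound concentration reducing cell growth by 50%.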

[3] = Cytotoxicity against human E6SM cells; format: cell-based; conditions: E6SM cells
In short: (§2)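 Uninfected cell cultures exposed to test compounds alongside antiviral assays; minimum cytotoxic concentration (MCC) = concentration causing a microscopically detectable alteration of cell morphology.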

[4] = system: Mammalian orthoreovirus 1; assay: Antiviral activity against Reo virus 1 in african green monkey Vero cells assessed as reduction of virus-induced cytopathogenicity; format: functional; in short: as §1
[5] = system: Vesicular stomatitis virus; assay: Antiviral activity against in Vesicular stomatitis virus in human E6SM cells assessed as reduction of virus-induced cytopathogenicity; format: functional; in short: as §1
[6] = system: Mycobacterium tuberculosis; assay: Antitubercular activity against Mycobacterium tuberculosis H37Rv at 6.25 ug/ml by MABA assay; format: functional
[7] = Cytotoxicity against human HEL cells assessed as alteration of cell morphology; format: cell-based; in short: as §2
[8] = system: Vesicular stomatitis virus; assay: Antiviral activity against in Vesicular stomatitis virus in human HEL cells assessed as reduction of virus-induced cytopathogenicity; format: functional; in short: as §1
[9] = system: Respiratory syncytial virus; assay: Antiviral activity against respiratory syncytial virus in human HeLa cells assessed as inhibition of virus-induced cytopathogenicity; format: functional; in short: as §1
[10] = system: Vesicular stomatitis virus; assay: Antiviral activity against vesicular stomatitis virus in human HeLa cells assessed as inhibition of virus-induced cytopathogenicity; format: functional; in short: as §1
Human alphaherpesvirus 2 [11] = assay: Antiviral activity against HSV2 G in human HEL cells assessed as reduction of virus-induced cytopathogenicity; format: functional; conditions: Human alphaherpesvirus 2, G; in short: as §1
Human alphaherpesvirus 1 [12] = assay: Antiviral activity against thymidine kinase deficient and acyclovir resistant HSV1 KOS in human E6SM cells assessed as reduction of virus-induced cytopathogenicity; format: functional; conditions: Human alphaherpesvirus 1, KOS; in short: as §1
Human alphaherpesvirus 2 [13] = assay: Antiviral activity against HSV2 G in human E6SM cells assessed as reduction of virus-induced cytopathogenicity; format: functional; conditions: Human alphaherpesvirus 2, G; in short: as §1
Human betaherpesvirus 5 [14] = assay: Antiviral activity against human cytomegalovirus AD169 infected HEL cells assessed as reduction in virus plaque formation; format: functional, organism-based; conditions: Human betaherpesvirus 5, AD169, HEL
[15] = Cytotoxicity against human MT4 cells by MTT assay; format: cell-based
In short: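 Mock-infected MT-4 cells (6 × 10⁵ cells/ml) with serial five-fold compound dilutions in triplicate; MTT reduction read at 540 and 690 nm after 5 days, median OD of three wells; CC50 = concentration reducing OD540 of mock-infected control by 50%.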

Vero = assay: Cytotoxicity against african green monkey Vero cells; format: cell-based; conditions: chlorocebus sabaeus; in short: as §2
Sindbis virus = assay: Antiviral activity against Sindbis virus in african green monkey Vero cells assessed as reduction of virus-induced cytopathogenicity; format: functional; in short: as §1
Human alphaherpesvirus 1 [16] = assay: Antiviral activity against thymidine kinase deficient and acyclovir resistant HSV1 KOS in human HEL cells assessed as reduction of virus-induced cytopathogenicity; format: functional; conditions: Human alphaherpesvirus 1, KOS; in short: as §1
Human alphaherpesvirus 1 [17] = assay: Antiviral activity against HSV1 KOS in human E6SM cells assessed as reduction of virus-induced cytopathogenicity; format: functional; conditions: Human alphaherpesvirus 1, KOS; in short: as §1
Human betaherpesvirus 5 [18] = assay: Antiviral activity against human cytomegalovirus Davis infected HEL cells assessed as reduction in virus plaque formation; format: functional, organism-based; conditions: Human betaherpesvirus 5, Davis
Coxsackievirus B4 [19] = assay: Antiviral activity against Coxsackie virus B4 in african green monkey Vero cells assessed as reduction of virus-induced cytopathogenicity; format: functional; conditions: Enterovirus B; in short: as §1
Human alphaherpesvirus 3 [20] = assay: Antiviral activity against TK+ VZV OKA infected HEL cells assessed as reduction in virus plaque formation; format: functional, organism-based; conditions: Human alphaherpesvirus 3, OKA
[21] = Cytotoxicity against human HeLa cells; format: cell-based; in short: as §2
Human alphaherpesvirus 3 [22] = assay: Antiviral activity against TK- VZV 07/1 infected HEL cells assessed as reduction in virus plaque formation; format: functional, organism-based; conditions: Human alphaherpesvirus 3, 07/1, HEL
[23] = system: Human immunodeficiency virus 1; assay: Antiviral activity against HIV1 3B in human MT4 cells assessed as protection against virus-induced cytopathogenicity by MTT assay; format: functional, organism-based; parameters: Activity: concentration or dose not given beside the values; conditions: for IC50: Human immunodeficiency virus 1, 3B, MT4
In short: (§3)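 MT-4 cells at 6 × 10⁵ cells/ml infected with HIV-1 IIIB or HIV-2 ROD at 100–300 CCID50; compounds in serial five-fold dilutions, triplicate mock- and virus-infected wells. MTT viability read at 540 and 690 nm after 5 days, median OD of three wells; EC50 = 50% protection from viral cytopathic effect.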

Human alphaherpesvirus 1 [24] = assay: Antiviral activity against HSV1 KOS in human HEL cells assessed as reduction of virus-induced cytopathogenicity; format: functional; conditions: Human alphaherpesvirus 1, KOS; in short: as §1
[25] = system: Human immunodeficiency virus 2; assay: Antiviral activity against HIV2 ROD in human MT4 cells assessed as protection against virus-induced cytopathogenicity by MTT assay; format: functional, organism-based; parameters: Activity: concentration or dose not given beside the values; conditions: for IC50: Human immunodeficiency virus 2, ROD, MT4; in short: as §3

Row | SMILES | MIC (Human respirovirus 3) | MIC (Punta Toro virus) | MIC (Coxsackievirus B4 [1]) | CC50 [2] | MCC [3] | MIC [4] | MIC [5] | MCC [7] | MIC [8] | MIC [9] | MIC [10] | MIC (Human alphaherpesvirus 2 [11]) | MIC (Human alphaherpesvirus 1 [12]) | MIC (Human alphaherpesvirus 2 [13]) | EC50 (Human betaherpesvirus 5 [14]) | CC50 [15] | Activity (Vero) | MIC (Sindbis virus) | MIC (Human alphaherpesvirus 1 [16]) | MIC (Human alphaherpesvirus 1 [17]) | other results
1 | CCn1c(COc2ccc(N)cc2)n[nH]c1=S | > 16 µg/mL | > 16 µg/mL | > 400 µg/mL | > 50 µg/mL | > 400 µg/mL | > 16 µg/mL | > 400 µg/mL | > 400 µg/mL | > 400 µg/mL | > 400 µg/mL | > 400 µg/mL | 240 µg/mL (≈ 959 µM) | 240 µg/mL (≈ 959 µM) | 240 µg/mL (≈ 959 µM) | > 100 µg/mL | > 125 µg/mL | 80 µg/mL | > 16 µg/mL | 240 µg/mL (≈ 959 µM) | > 400 µg/mL | Activity [6]: inactive; EC50 (Human betaherpesvirus 5 [18]): > 100 µg/mL; MIC (Coxsackievirus B4 [19]): > 16 µg/mL; EC50 (Human alphaherpesvirus 3 [20]): > 100 µg/mL; MCC [21]: ≥ 400 µg/mL; EC50 (Human alphaherpesvirus 3 [22]): > 100 µg/mL; Activity [23]: 6%; IC50 [23]: > 125 µg/mL; MIC (Human alphaherpesvirus 1 [24]): > 400 µg/mL; Activity [25]: 8%; IC50 [25]: > 125 µg/mL
2 | C=CCNC(=S)Nc1ccc(OCc2n[nH]c(=S)n2C)cc1 | > 80 µg/mL | > 80 µg/mL | > 80 µg/mL | > 50 µg/mL | > 400 µg/mL | > 80 µg/mL | > 400 µg/mL | > 400 µg/mL | > 400 µg/mL | > 80 µg/mL | > 80 µg/mL | 240 µg/mL (≈ 715 µM) | 240 µg/mL (≈ 715 µM) | 240 µg/mL (≈ 715 µM) | > 100 µg/mL | ≥ 107 µg/mL | 400 µg/mL | > 80 µg/mL | 240 µg/mL (≈ 715 µM) | > 400 µg/mL | EC50 (Human betaherpesvirus 5 [18]): > 100 µg/mL; MIC (Coxsackievirus B4 [19]): 48 µg/mL (≈ 143 µM); EC50 (Human alphaherpesvirus 3 [20]): > 100 µg/mL; MCC [21]: 400 µg/mL; EC50 (Human alphaherpesvirus 3 [22]): > 100 µg/mL; Activity [23]: 1.5%; IC50 [23]: > 107 µg/mL; MIC (Human alphaherpesvirus 1 [24]): > 400 µg/mL; Activity [25]: 3%; IC50 [25]: > 114 µg/mL
3 | CNC(=S)Nc1ccc(OCc2n[nH]c(=S)n2-c2ccccc2)cc1 | > 80 µg/mL | > 80 µg/mL | > 80 µg/mL | > 50 µg/mL | > 400 µg/mL | > 80 µg/mL | > 400 µg/mL | > 400 µg/mL | > 400 µg/mL | > 80 µg/mL | > 80 µg/mL | > 400 µg/mL | > 400 µg/mL | > 400 µg/mL | > 100 µg/mL | ≥ 83.5 µg/mL | 400 µg/mL | > 80 µg/mL | > 400 µg/mL | > 400 µg/mL | EC50 (Human betaherpesvirus 5 [18]): > 100 µg/mL; MIC (Coxsackievirus B4 [19]): > 80 µg/mL; EC50 (Human alphaherpesvirus 3 [20]): > 100 µg/mL; MCC [21]: 400 µg/mL; EC50 (Human alphaherpesvirus 3 [22]): > 100 µg/mL; Activity [23]: 0.5%; IC50 [23]: > 83.5 µg/mL; MIC (Human alphaherpesvirus 1 [24]): > 400 µg/mL; Activity [25]: 2%; IC50 [25]: > 113 µg/mL
